H69AR inhibit: growth inhibitors of human H69AR lung tumor cells | H69AR lung tumor viability, ATP luminescence, 72 h; hits give low values | viability, % at 10 µM | actives 6% (n = 85,000) | AID 598;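 active = viability at or below 40%; inactive = viability above 40%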;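 note: multidrug resistant small cell line overexpressing MRP-1 efflux transporter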
PTEN del growth: suppresses growth of cells with PTEN deletion; HCT116 PTEN-null viability, CellTiter-Glo, 60 h; hits give low values; viability, % at 10 µM; actives 1.2% (n = 140,000);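 active = viability at or below a set limit, 4 SD under the median of all tested compounds, cut at about 3.7% in these data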;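 note: PTEN knockout HCT116 line with beta catenin targeted HCT116 as companion control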
bCat KO growth: beta-catenin-lacking colon tumor cell growth suppression; HCT116 beta-catenin knockout viability, CellTiter-Glo, 60 h; hits give low values; viability, % at 10 µM; actives 1.5% (n = 140,000);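 active = viability at or under a set limit, the compound median less 4 SD, cut at about 6% in these data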
Lung fibro prol: blocks proliferation of human lung fibroblasts | viability, % at 10 µM | LL 47 human lung fibroblast viability, ATP luminescence; hits give low values | actives 1.1% (n = 85,000);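 active = viability at or below 50% in the single dose screen; inactive = viability above 50%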;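 note: compound exposure lasted 72 h before the ATP readout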
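material = human LL 47 lung fibroblast cells | dosing = compounds added from tenfold dosing solution, 0.1% DMSO final | timing = overnight cell rest, 72 h compound treatment at 37 °C | measured by = CellTiter-Glo luminescence measuring cellular ATP | evaluation = % viability versus median cells-only luminescence | control set = cell-only wells, no compound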
HUVEC inhibit: inhibitors of human endothelial cell proliferation. HUVEC proliferation, CellTiter-Glo luminescence, 72 h; hits give low values. viability, % at 10 µM (by protocol). actives 1.1% (n = 86,000). AID 648;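 active = viability at or below 30%; inactive = viability above 30%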
Large screens that a line does not name were inactive. Many of the other results were omitted from the sample, so hits are more common in it than they were.

O=C(Cc1cccs1)OCC(=O)c1ccco1	none
CN(C)CCCNC(=O)c1ccccn1	none
CCn1c(=N)n(CC(=O)c2ccc(OC)cc2)c2ccccc21	none (no result: H69AR inhibit, Lung fibro prol, HUVEC inhibit)
O=C(CCCO)N/N=C/c1ccccc1[N+](=O)[O-]	none (no result: H69AR inhibit, Lung fibro prol, HUVEC inhibit)
COC(=O)c1cnn(-c2nc(OC)cc(OC)n2)c1C	none (no result: H69AR inhibit, Lung fibro prol, HUVEC inhibit)
CC(=O)Nc1ccc2c(c1)C(=O)c1ccccc1C2=O	none (no result: H69AR inhibit, Lung fibro prol, HUVEC inhibit)
Cc1c(CN(C)C(=O)c2sc3cc(Cl)ccc3c2Cl)cnn1C	HUVEC inhibit 21.2
Cc1ccc(/C=N/NC(=O)Cn2cnc3c2c(=O)n(C)c(=O)n3C)s1	none (no result: H69AR inhibit, Lung fibro prol, HUVEC inhibit)
Cc1nnc(-c2ccccc2)c(=O)n1/N=C/c1c(O)ccc2ccccc12	bCat KO growth 4.5 (no result: H69AR inhibit, Lung fibro prol, HUVEC inhibit)
Cc1cc2nc(C)n(CCCNC(=O)Nc3ccc(C#N)cc3)c2cc1C	none
CCCCNC(=O)CSc1nc2ccc(N3CCOCC3)cc2c(=O)n1CCc1ccccc1	H69AR inhibit 8.9, HUVEC inhibit 26
CCn1c(SCC(=O)N2CCCc3ccccc32)nnc1-c1c[nH]c2ccccc12	H69AR inhibit 23
Cc1ccc(C2CC(c3cccc(Cl)c3)n3nc(N)nc3N2)cc1 (centres undefined)	none
CC(=O)c1sc(Nc2nc(C)cc(C)n2)nc1C	H69AR inhibit 29
COc1ccc(N2CCN(c3ncnc4c3[nH]c3ccccc34)CC2)cc1	none
O=C(NC1CCCCCC1)c1ccc(CN2CCOCC2)cc1	none
COc1ccc(NC(=O)Nc2nccs2)cc1	H69AR inhibit 20
CC(C)N(C(=O)CSc1nn2c(=O)c(C(C)(C)C)nnc2s1)c1ccccc1	H69AR inhibit 14.3 (no result: Lung fibro prol)
C/C(=N\NC(=O)CSCc1cccc(Br)c1)c1ccc([N+](=O)[O-])cc1	none (no result: H69AR inhibit, Lung fibro prol, HUVEC inhibit)
COc1ccc(-c2nc(C(N)=O)c3[nH]c(=O)n(-c4cccc(Cl)c4)c3n2)cc1OC	H69AR inhibit 2.1, PTEN del growth 2.3, Lung fibro prol 7.5
CC1(C)SC(=S)N(/N=C/c2ccccc2)C1N(O)C(=O)Nc1ccc([N+](=O)[O-])cc1 (centres undefined)	H69AR inhibit 37
CCCNC(=O)CC1C(=O)N(Cc2ccccc2)C(C)c2nc3ccccc3n21 (centres undefined)	none
O=C(CSc1nnc(C2CC2)n1-c1ccccc1)NCCc1ccccc1	none (no result: H69AR inhibit, Lung fibro prol, HUVEC inhibit)
N#Cc1cc2sc3nnc(-c4ccncc4)n3c2cc1C#N	H69AR inhibit 29, Lung fibro prol 45
CCc1nnc2n1N=C(c1ccc(-c3cc(Cl)ccc3Cl)o1)CS2	H69AR inhibit 8.5, PTEN del growth 1.7, bCat KO growth 1.4
COc1cc(OC)cc(-c2n[nH]c(=S)n2-c2cc(OC)ccc2OC)c1	H69AR inhibit 24
CC(=O)Nc1cccc(C(=O)/C=C/c2ccc(C)cc2)c1	PTEN del growth 1.9, bCat KO growth 2.7 (no result: H69AR inhibit, Lung fibro prol, HUVEC inhibit)
N#CC1=C(N)Oc2c(ccc3ccccc23)C1c1cccs1 (centres undefined)	H69AR inhibit 17.2, HUVEC inhibit 21.7
CCOC(=O)c1ccccc1NC(=O)Cn1c(-c2nonc2N)nc2ccccc21	H69AR inhibit 27, Lung fibro prol 47
CC(C)(C)OC(=O)C(Cc1ccc(OC(C)(C)C)cc1)NC(=O)CNC(=O)OCc1ccccc1 (centres undefined)	none (no result: H69AR inhibit, Lung fibro prol, HUVEC inhibit)
O=[N+]([O-])c1cc(-c2ncccn2)c([N+](=O)[O-])s1	bCat KO growth 2.2 (no result: H69AR inhibit, Lung fibro prol, HUVEC inhibit)
CCOc1cc(/C=C2/C(=O)ON=C2C)ccc1OCc1ccccc1F	H69AR inhibit 23, Lung fibro prol 43
CCOC(=O)C1C(c2cccc(F)c2)NC(=S)NC1(O)C(F)(F)F (centres undefined)	none (no result: H69AR inhibit, Lung fibro prol, HUVEC inhibit)
O=C(CSc1ncnc2c1cnn2CCO)Nc1cccc(C(F)(F)F)c1	none (no result: H69AR inhibit, Lung fibro prol, HUVEC inhibit)
COCc1cc(C)nc(Nc2ccccc2C)c1C#N	none
CCOC(=O)c1cnn(-c2ncnc3c2cnn3Cc2ccccc2)c1N	H69AR inhibit 26, HUVEC inhibit 20 (no result: PTEN del growth, bCat KO growth)
Cc1cc(C)nc(SCC(=O)NC2=NN=C(c3ccc(Br)cc3)CS2)n1	PTEN del growth 2.8, bCat KO growth 1.5 (no result: H69AR inhibit, Lung fibro prol, HUVEC inhibit)
COc1ccccc1-c1c(C#N)c(N)nc2c1CCc1ccccc1-2	none (no result: H69AR inhibit, Lung fibro prol, HUVEC inhibit)
COC(=O)c1nn(-c2ccccc2)c(Sc2ccc(C)cc2)c1/C=N/O	none (no result: H69AR inhibit, Lung fibro prol, HUVEC inhibit)
COc1cc(Cl)cc2c1Sc1ccccc1/C2=C/CCN(C)C	H69AR inhibit 2.7, bCat KO growth 2.2, HUVEC inhibit 4.1
COc1ccc(CCC(=O)N2CCN(S(=O)(=O)c3ccc4ccccc4c3)CC2)cc1	none
Fc1ccc(Nc2nc(N3CCOCC3)c3ccccc3n2)cc1	H69AR inhibit 34.6 (no result: PTEN del growth, bCat KO growth)
Cc1ccc(C(=O)N/C(=C\c2ccc(-c3cc(Cl)ccc3Cl)o2)C(=O)NCc2cccnc2)cc1	none (no result: H69AR inhibit, Lung fibro prol, HUVEC inhibit)
COC(=O)c1ccc2c(c1)C(C)(C)C(/C=C/c1ccc(OC)c(OC)c1OC)=[N+]2C	H69AR inhibit 4.1, PTEN del growth 0.6, bCat KO growth 4.9, Lung fibro prol 6.5, HUVEC inhibit 5.3
FC(F)(F)c1cc(-c2ccco2)nc2ncnn12	none (no result: H69AR inhibit, Lung fibro prol, HUVEC inhibit)
COc1ccc(CNC(=O)C(C#N)c2nc3ccccc3nc2N2CCCC2)cc1 (centres undefined)	H69AR inhibit 34
CC(C)(C)c1nn(-c2ccccc2)c2[nH]c(=O)c(CNCc3ccc4c(c3)OCO4)cc12	H69AR inhibit 1.1, HUVEC inhibit 4.6
CC(C)CC(=O)Nc1nc2ccc(S(=O)(=O)N3CCOCC3)cc2s1	H69AR inhibit 27
O=C(Nc1ccc2nc(-c3ccc(Br)o3)[nH]c2c1)c1ccco1	none
Cc1cc(C)n(-c2nc(SCC(=O)Nc3nccs3)c3c4c(sc3n2)COC(C)(C)C4)n1	none
N/C(=N\c1nc2ccccc2o1)NC(=O)c1ccccc1F	none
CCOC(=O)CCS(=O)(=O)c1nc(-c2ccccc2)cc(C(F)(F)F)n1	H69AR inhibit 0.8, Lung fibro prol 3.0, HUVEC inhibit 28.4
CCOc1ccc2ccccc2c1/C=N/NC(=O)CNC(=O)C(c1ccccc1)c1ccccc1	none (no result: H69AR inhibit, Lung fibro prol, HUVEC inhibit)
O=C(NC1CCCCC1)N1CCC(c2nc(-c3ccc(S(=O)(=O)N4CCCC4)cc3)no2)CC1	H69AR inhibit 30
C=CCn1c(SCN2C(=O)c3ccccc3C2=O)nc2ccc(Cl)cc2c1=O	none (no result: H69AR inhibit, Lung fibro prol, HUVEC inhibit)
CC(OC(=O)c1cc(S(=O)(=O)N(C)c2ccccc2)ccc1Cl)C(=O)Nc1ccc2c(c1)OCCO2 (centres undefined)	none (no result: H69AR inhibit, Lung fibro prol, HUVEC inhibit)
CC(=O)C(Sc1ncnc2c1nnn2-c1ccc(F)cc1)C(=O)N(C)C (centres undefined)	H69AR inhibit 12
O=C(NCc1cccnc1)/C(=C/c1ccc(-c2cccc(Cl)c2)o1)S(=O)(=O)c1ccccc1	PTEN del growth 1.6, bCat KO growth 1.8 (no result: H69AR inhibit, Lung fibro prol, HUVEC inhibit)
COc1cc(CC(CC(=O)O)CC(C)OCc2ccccc2)cc(OC)c1 (centres undefined)	none (no result: H69AR inhibit, Lung fibro prol, HUVEC inhibit)
CCOc1ccc(-c2nnc3n2N=C(c2ccc(OC)cc2)CS3)cc1	none
Cc1nn(C)cc1/C=C/C(=O)c1cccs1	H69AR inhibit 39
CCC1=NN(C(=O)c2cccnc2)C(O)(C(F)(F)F)C1 (centres undefined)	none (no result: H69AR inhibit, Lung fibro prol, HUVEC inhibit)
O=C(Nc1cccc(-c2nc3ccccc3[nH]2)c1)c1cccc(NC(=O)c2ccco2)c1	H69AR inhibit 1.2, Lung fibro prol 13, HUVEC inhibit 1.9
CCOC(=O)Cc1c(C)nc2c(-c3ccc(Cl)cc3)c(C)[nH]n2c1=O	H69AR inhibit 38.7

Screening data as filed in PubChem BioAssay.
